Experimental data published in ChEMBL document CHEMBL3421581, “A solid-phase combinatorial approach for indoloquinolizidine-peptides with high affinity at D(1) and D(2) dopamine receptors” (Eur J Med Chem, 2015).
Activity calls are given as the source filed them. The rule behind the calls is not given here.

What was measured:
[1] = target: D(2) dopamine receptor (Homo sapiens) (UniProt P14416); test: Agonist activity at dopamine D2 receptor (unknown origin) transfected in CHO cells assessed as increase in ERK1/2 phosphorylation after 5 mins by Western blot analysis; type: cell-based
Outline: (§1)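 D2R cDNA transiently transfected into CHO cells by Lipofectamine, used 48 h later. Cells were kept serum-free for 16 h, optionally pretreated 5 min with 1 μM YM 09151-2, then exposed to ligands for 5 min (combined condition used 10 μM test ligand). Lysed in ice-cold buffer, phospho-ERK1/2 read by infrared scanning. Means ± SEM, 3 experiments in duplicate, unpaired t-test vs basal.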

[2] = target: D(2) dopamine receptor (Homo sapiens) (UniProt P14416); test: Allosteric modulating activity at dopamine D2 receptor (unknown origin) expressed in sheep striatum membranes assessed as change in D2R antagonist [3H]-YM09151-2 Koff at 3 uM preincubated for 2 hrs followed by [3H]-YM09151-2 addition by rapid filtration and radioactivity counting; type: cell membranes; details: Membrane, in the assay text read “preincubated for 1 hr” for “preincubated for 2 hrs”
Outline: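 Sheep striatal membranes (0.2 mg protein/mL) preincubated 1 h at 25 °C ± 3 μM test ligand in 50 mM Tris-HCl pH 7.4 with 10 mM MgCl2, then 1 nM [3H]-YM 09151-2 added. After 2 h, dissociation started with 10 μM unlabeled YM 09151-2. Total binding measured at intervals by GF/C filtration and scintillation counting. Nonspecific binding taken after 90 min with 10 μM YM 09151-2.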

[3] = target: D(2) dopamine receptor (Homo sapiens) (UniProt P14416); test: Antagonist activity at dopamine D2 receptor (unknown origin) transfected in CHO cells assessed as inhibition of YM09151-2 -induced downregulation of phosphorylated ERK1/2 level at 10 uM after 5 mins by Western blot analysis; type: cell-based; outline: as §1
[4] = target: D(2) dopamine receptor (Homo sapiens) (UniProt P14416); test: Displacement of [3H]-YM09151-2 from dopamine D2 receptor (unknown origin) expressed in sheep striatum membranes assessed as high affinity constant measured per mg of protein after 2 hrs by scintillation counting analysis; type: cell membranes; details: Membrane
Outline: (§2)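 Sheep striatal membranes (0.2–0.5 mg protein/mL), 2 h at 25 °C in 50 mM Tris-HCl pH 7.4 with 10 mM MgCl2. Radioligand was [3H]-SCH 23390 for D1R (nonspecific: 50 μM SCH 23390) or [3H]-YM 09151-2 for D2R (nonspecific: 50 μM raclopride). Competitor tested at 9 concentrations, 1 nM–50 μM, in triplicate. Total binding fitted by nonlinear regression to a two-site model. Means ± SD of three experiments.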

[5] = target: D(2) dopamine receptor (Homo sapiens) (UniProt P14416); test: Displacement of [3H]-YM09151-2 from dopamine D2 receptor (unknown origin) expressed in sheep striatum membranes assessed as low affinity constant measured per mg of protein after 2 hrs by scintillation counting analysis; type: cell membranes; details: Membrane; outline: as §2

Chain of D(2) dopamine receptor (Homo sapiens) (P14416 whole entry): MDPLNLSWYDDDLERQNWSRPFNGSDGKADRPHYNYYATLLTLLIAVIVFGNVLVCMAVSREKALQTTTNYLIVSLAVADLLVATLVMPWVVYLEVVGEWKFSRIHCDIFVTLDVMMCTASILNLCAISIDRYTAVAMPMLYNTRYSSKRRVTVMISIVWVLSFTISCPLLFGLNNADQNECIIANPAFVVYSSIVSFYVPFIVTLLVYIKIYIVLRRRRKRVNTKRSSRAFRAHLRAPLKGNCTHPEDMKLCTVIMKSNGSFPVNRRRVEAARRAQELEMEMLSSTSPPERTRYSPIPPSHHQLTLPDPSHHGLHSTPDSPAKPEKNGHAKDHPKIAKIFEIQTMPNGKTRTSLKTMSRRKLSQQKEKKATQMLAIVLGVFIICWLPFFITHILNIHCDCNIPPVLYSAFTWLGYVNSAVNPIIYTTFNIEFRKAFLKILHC

Structure (SMILES) | Activity [1] | Activity [2] | inhibition [3] | Activity [4] | Activity [5]
NCCCC[C@H](NC(=O)[C@H](Cc1ccc(F)c(F)c1)NC(=O)[C@H]1CCCN1C(=O)CCCCCNC(=O)[C@H]1CC[C@@H]2c3[nH]c4ccccc4c3CCN2C1)C(N)=O | Dose-dependent effect | inactive | inactive | 0.04 pmol | 0.12 pmol
NCCCC[C@H](NC(=O)[C@H](Cc1ccc(F)c(F)c1)NC(=O)[C@H]1CCCN1C(=O)CCCCCNC(=O)[C@@H]1CC[C@H]2c3[nH]c4ccccc4c3CCN2C1)C(N)=O |  |  |  | 0.06 pmol | 0.12 pmol
